Experimental data gathered from unrelated publications.
Compare with care: the assays were run in different laboratories.
Penicillin-binding protein 2X: Penicillin-binding protein 2X (Streptococcus pneumoniae R6, UniProt P59676)
PTGS2: Prostaglandin G/H synthase 2 (PTGS2, Homo sapiens, UniProt P35354)

Cn1c(=O)n(CCCCN2CCC3(CC2)OCc2ccccc23)c2ccccc21 — Ki (Sigma non-opioid intracellular receptor 1 (SIGMAR1, Cavia porcellus, UniProt Q60492); ligand displacement, radioligand; cell membranes): 0.0141 µM
CN1CC[C@@]2(C)c3cc(OC(=O)Nc4ccccc4)ccc3N(C)[C@@H]12 — IC50 (Retinal dehydrogenase 2 (ALDH1A2, Homo sapiens, UniProt O94788); enzyme activity, inhibitor, fluorescence; 15 min, pH 7.5): < 10 µM
COc1ccc2cc3[n+](cc2c1OC)CCc1cc2c(cc1-3)OCO2 — Kd (Zinc finger protein GLI1 (GLI1, Homo sapiens, UniProt P08151); binding, SPR): ~0.652 µM
Fc1c(F)c(F)c(OCCn2c(CNCC34CC5CC(CC(C5)C3)C4)nc3ccccc32)c(F)c1F — Kd (Penicillin-binding protein 2X; binding, MST): 70 µM
C=CCOc1ccc(C(=O)/C=C/c2cccc(F)c2)c(OS(=O)(=O)c2ccc(F)cc2)c1I — IC50 (PTGS2; enzyme activity, inhibitor): 18.6 µM
CCCCC/C=C\C/C=C\C/C=C\C/C=C\CCCC(=O)OC(CO)CO — Ki (Fatty acid-binding protein 5-ANS (Mus musculus, UniProt Q05816); ligand displacement, fluorescence): 1 µM
CC(C)(C)CNCc1nc2ccccc2n1CCOc1ccccc1 — Kd (Penicillin-binding protein 2X; binding, MST): 115 µM
C=CCOc1ccc(C(=O)/C=C/c2ccc(OC)cc2)c(OS(=O)(=O)c2ccc(F)cc2)c1I — IC50 (PTGS2; enzyme activity, inhibitor): 28.9 µM
COc1cc2c(cc1OC)CN(CCc1ccc(NC(=O)c3cccc4c(=O)c5cccc(OC)c5[nH]c34)cc1)CC2 — Ki (Alpha-1D adrenergic receptor (ADRA1D, Homo sapiens, UniProt P25100); cell-free assay): 0.144 µM
